# Assay results: the RNAGym collection of RNA variant scans (doi:10.1126/science.aae0568)
# This sample holds only a part of the variants without activity.
# B1: tRNA (parent)
# chain: GUUCCGUUGGCGUAAUGGUAACGCGUCUCCCUCCUAAGGAGAAGACUGCGGGUUCGAGUCCCGUACGGAACG
# Variants of: B1
# Assay: yeast fitness relative to wild type (ratio to wild type); higher = fitter; tRNA-Arg(CCU), competitive growth, 37 C, YPD
# Method in brief: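 Variants of the tRNA-Arg(CCU) gene, chemically synthesised with a 3% per-site mutation rate at 69 sites, were placed at the native genomic locus in Saccharomyces cerevisiae. The pooled strains were competed in YPD at 37°C for 24 hours in six parallel replicates. Gene amplicons from the start population and from each end population were read by 100-nucleotide paired-end sequencing. Darwinian fitness relative to wild type came from changes in genotype frequencies; genotypes needed ≥ 100 starting reads, and estimates < 0.5 were set to 0.5.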
row,Variant,yeast fitness
1,G67C G68A,0.874
2,G68C A70G,0.897
3,G68C A70U,0.899
4,A65G,0.999
5,A65C,1.01
6,A65U,0.993
7,G67A A69C,0.877
8,G67A A69U,0.733
9,A65C A69C A70G,0.554
10,C66U G68C,0.779
11,A65U G68A,0.729
12,C66A,0.766
13,C66G,0.902
14,C66U,0.968
15,C66A A70G,0.764
16,U64G A70U,0.787
17,G67U A70G,0.822
18,G67U A69G,1.05
19,A69G A70C,0.896
20,A69G A70G,1.02
21,G68A A69C,0.766
22,C66U G67A,0.841
23,A65U A70U,1.11
24,U64C G68C,0.978
25,U64C G68A,0.979
26,C66U A69G,0.801

row,Variant,yeast fitness
1,U64C C66U,0.958
2,G68A A70G,0.885
3,A65G A69U,0.993
4,A65G G68A,0.924
5,A65G G68U,0.809
6,C66A A69C,0.665
7,G67C A69G,0.977
8,G67C A69C,0.651
9,A69U,1.04
10,A69G,0.982
11,A69C,1.03
12,A65C G68A,0.767
13,A65G A70U,0.943
14,A65G A70G,0.865
15,A65C G67C,0.782
16,A65U C66A,0.751
17,A65G C66G G68A,0.575
18,G67A A70U,0.938
19,G67A A70G,0.917
20,A69U A70U,1.03
21,A69U A70G,0.871
22,C66U A70C,0.895
23,A65U C66G G68C,≤ 0.5
24,A65C C66G,0.588
25,A65C C66A,0.808
26,A65C C66U,0.89
